Data from ChEMBL document CHEMBL3098111, “Discovery of 2,5-diarylnicotinamides as selective orexin-2 receptor antagonists (2-SORAs)” (Bioorg Med Chem Lett, 2013).
Active and inactive are the calls of the source. The calls are words filed in the database; no cut-off is given here.

Tests used:
[1] = target: Interstitial collagenase (Homo sapiens) (UniProt P03956); experiment: Inhibition of human MMP-1 at 10 uM relative to control
[2] = target: T1, 5-hydroxytryptamine receptor 1A (Homo sapiens) (UniProt P08908); experiment: Inhibition of human 5-HT1A receptor at 10 nM relative to control
T1 sequence (whole entry): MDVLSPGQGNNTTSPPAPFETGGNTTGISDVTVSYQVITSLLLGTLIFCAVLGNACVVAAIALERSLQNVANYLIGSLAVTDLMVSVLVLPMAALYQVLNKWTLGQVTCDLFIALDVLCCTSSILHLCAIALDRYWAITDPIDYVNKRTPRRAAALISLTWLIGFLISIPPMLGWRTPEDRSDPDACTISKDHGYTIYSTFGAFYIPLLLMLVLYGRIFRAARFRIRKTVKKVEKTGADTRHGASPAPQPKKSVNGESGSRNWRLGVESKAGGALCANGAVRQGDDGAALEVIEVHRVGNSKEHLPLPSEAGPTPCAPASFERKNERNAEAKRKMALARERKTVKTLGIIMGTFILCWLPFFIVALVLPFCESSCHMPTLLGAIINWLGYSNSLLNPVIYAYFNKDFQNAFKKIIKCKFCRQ

[3] = target: D(1A) dopamine receptor (Homo sapiens) (UniProt P21728); experiment: Inhibition of human dopamine D1 receptor at 10 uM relative to control
[4] = target: Estrogen receptor (Homo sapiens) (UniProt P03372); experiment: Inhibition of human ERalpha receptor at 10 uM relative to control
Rattus norvegicus [5] = organism: Rattus norvegicus; experiment: Inhibition of rat strychnine-sensitive glycine receptor at 10 uM relative to control
Rattus norvegicus [6] = organism: Rattus norvegicus; experiment: Inhibition of rat 5-HT1 receptor at 10 uM relative to control
[7] = target: Oxytocin receptor (Homo sapiens) (UniProt P30559); experiment: Inhibition of human oxytocin receptor at 10 uM relative to control
[8] = target: Phosphodiesterase 3 (Homo sapiens) (UniProt Q14432+Q13370); experiment: Inhibition of human PDE3 at 100 uM relative to control; type: protein assay
Cavia porcellus = organism: Cavia porcellus; experiment: Inhibition of guinea pig adenosine transporter at 1 uM relative to control
[9] = target: 5-hydroxytryptamine receptor 2B (Homo sapiens, UniProt P41595); experiment: Inhibition of human 5-HT2B receptor at 1 uM relative to control
[10] = target: Adenosine receptor A3 (Homo sapiens) (UniProt P0DMS8); experiment: Inhibition of human adenosine A3 receptor at 10 uM relative to control
Oryctolagus cuniculus = organism: Oryctolagus cuniculus; experiment: Inhibition of rabbit monoamine transporter at 10 uM relative to control
[11] = target: Vascular endothelial growth factor receptor 1 (Homo sapiens) (UniProt P17948); experiment: Inhibition of human FLT1 at 10 uM relative to control
Gallus gallus = organism: Gallus gallus; experiment: Inhibition of chicken MT receptor at 10 uM relative to control
[12] = target: Epidermal growth factor receptor (Homo sapiens) (UniProt P00533); experiment: Inhibition of human EGF receptor at 10 uM relative to control
Caspase-3 (Homo sapiens) = Caspase-3 (Homo sapiens) (UniProt P42574); experiment: Inhibition of human caspase 3 at 10 uM relative to control
[13] = target: Vasopressin V2 receptor (Homo sapiens) (UniProt P30518); experiment: Inhibition of human V2 receptor at 10 uM relative to control
[14] = target: 5-hydroxytryptamine receptor 6 (Homo sapiens) (UniProt P50406); experiment: Inhibition of human 5-HT6 receptor at 10 uM relative to control
[15] = target: Natriuretic peptides A (Cavia porcellus) (UniProt P27596); experiment: Inhibition of guinea pig atrial natriuretic factor at 10 uM relative to control; details: Cardiac atrium
[16] = target: Prostacyclin receptor (Homo sapiens) (UniProt P43119); experiment: Inhibition of human prostanoid IP receptor at 10 uM relative to control
Rattus norvegicus [17] = experiment: Antiinsomnic activity in rat EEG model assessed as increase in REM sleep time at 15 mg/kg, po; type: functional, organism-based; parameters: dose 15 mg/kg
Method in brief: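 Rats with EEG telemetry given 15 mg/kg orally during their active period, vehicle 20% Vitamin E TPGS in water. Sleep architecture (active wake, light sleep, delta and REM sleep) scored from EEG.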

[18] = target: Neurotensin receptor type 1 (Homo sapiens) (UniProt P30989); experiment: Inhibition of human NT1 receptor at 10 uM relative to control
[19] = target: Muscarinic acetylcholine receptor M2 (Homo sapiens) (UniProt P08172); experiment: Inhibition of human muscarinic M2 receptor at 10 uM relative to control
[20] = target: Nitric oxide synthase, inducible (Mus musculus) (UniProt P29477); experiment: Inhibition of mouse iNOS at 10 uM relative to control
D(3) dopamine receptor = D(3) dopamine receptor (Homo sapiens, UniProt P35462); experiment: Inhibition of human dopamine D3 receptor at 10 nM relative to control
[21] = target: Phosphodiesterase 4 (Homo sapiens) (UniProt P27815+Q08499+Q07343+Q08493); experiment: Inhibition of human PDE4 at 100 uM relative to control; type: protein assay
[22] = target: Inositol 1,4,5-trisphosphate-gated calcium channel ITPR1 (Rattus norvegicus) (UniProt P29994); experiment: Inhibition of rat IP3 receptor at 10 uM relative to control
Rattus norvegicus [23] = organism: Rattus norvegicus; experiment: Inhibition of rat bombesin receptor at 10 uM relative to control
[24] = target: Platelet-activating factor receptor (Homo sapiens) (UniProt P25105); experiment: Inhibition of human PAF receptor at 10 uM relative to control
[25] = target: Somatostatin receptor type 2 (Homo sapiens) (UniProt P30874); experiment: Inhibition of human SST2 receptor at 10 uM relative to control
Cricetinae = experiment: Inhibition of hamster ATP-sensitive potassium channel at 10 uM relative to control
[26] = target: Glutamate NMDA receptor (Rattus norvegicus) (UniProt P35439+Q00959+Q00960+Q00961+Q62645+Q8VHN2+Q9R1M7); experiment: Inhibition of rat NMDA receptor glycine binding site at 10 uM relative to control; type: protein-complex assay
[27] = target: Beta-1 adrenergic receptor (Homo sapiens) (UniProt P08588); experiment: Inhibition of human beta1 adrenergic receptor at 10 uM relative to control
[28] = target: Alpha-2C adrenergic receptor (Homo sapiens) (UniProt P18825); experiment: Inhibition of human alpha2C adrenergic receptor at 10 uM relative to control
Homo sapiens = organism: Homo sapiens; experiment: Selectivity ratio of Ki for human orexin-1 receptor to Ki for human orexin-2 receptor
Method in brief: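 Radioligand binding: a high-affinity radioligand was bound to membranes from human cells overexpressing OX1R or OX2R, and inhibition of that binding was measured and expressed as Ki. The ratio is the OX1R Ki divided by the OX2R Ki.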

[29] = target: Androgen receptor (Rattus norvegicus) (UniProt P15207); experiment: Inhibition of rat androgen receptor at 10 uM relative to control
[30] = target: Sodium-dependent dopamine transporter (Homo sapiens) (UniProt Q01959); experiment: Inhibition of human DAT at 10 uM relative to control

Chain of Oxytocin receptor (Homo sapiens) (P30559 whole entry): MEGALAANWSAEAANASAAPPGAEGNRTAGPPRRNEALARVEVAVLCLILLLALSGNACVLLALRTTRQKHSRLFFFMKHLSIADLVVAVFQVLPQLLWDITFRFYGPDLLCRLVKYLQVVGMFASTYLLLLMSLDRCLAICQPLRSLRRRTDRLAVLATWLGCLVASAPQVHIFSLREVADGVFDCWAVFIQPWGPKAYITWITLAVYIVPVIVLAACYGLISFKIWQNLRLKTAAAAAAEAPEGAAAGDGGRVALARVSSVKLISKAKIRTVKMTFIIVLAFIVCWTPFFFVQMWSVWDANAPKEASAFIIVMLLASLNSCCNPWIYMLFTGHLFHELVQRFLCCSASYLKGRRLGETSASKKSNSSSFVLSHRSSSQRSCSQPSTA
Chain of D(3) dopamine receptor (P35462 whole entry): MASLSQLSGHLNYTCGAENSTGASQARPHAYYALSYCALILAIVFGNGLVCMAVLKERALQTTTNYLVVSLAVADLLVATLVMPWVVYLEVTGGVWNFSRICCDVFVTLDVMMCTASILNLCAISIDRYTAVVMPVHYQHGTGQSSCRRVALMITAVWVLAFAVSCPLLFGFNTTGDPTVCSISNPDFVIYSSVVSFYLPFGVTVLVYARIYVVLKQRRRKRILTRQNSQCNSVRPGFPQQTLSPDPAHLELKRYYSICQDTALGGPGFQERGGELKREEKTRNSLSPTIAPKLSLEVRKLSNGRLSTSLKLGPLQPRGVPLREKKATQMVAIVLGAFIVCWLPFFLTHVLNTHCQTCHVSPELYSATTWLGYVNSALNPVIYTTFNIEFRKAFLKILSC
Chain of Somatostatin receptor type 2 (Homo sapiens) (P30874 whole entry): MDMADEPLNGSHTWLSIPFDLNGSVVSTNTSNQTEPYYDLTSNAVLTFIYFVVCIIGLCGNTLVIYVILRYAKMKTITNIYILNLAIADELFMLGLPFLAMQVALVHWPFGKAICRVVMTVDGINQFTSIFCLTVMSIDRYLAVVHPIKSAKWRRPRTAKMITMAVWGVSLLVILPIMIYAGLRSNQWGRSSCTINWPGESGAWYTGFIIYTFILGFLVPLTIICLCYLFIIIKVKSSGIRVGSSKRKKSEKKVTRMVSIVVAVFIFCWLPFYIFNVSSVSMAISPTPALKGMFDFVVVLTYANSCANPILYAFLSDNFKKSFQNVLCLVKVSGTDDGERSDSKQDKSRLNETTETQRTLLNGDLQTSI
Chain of Natriuretic peptides A (Cavia porcellus) (P27596 whole entry): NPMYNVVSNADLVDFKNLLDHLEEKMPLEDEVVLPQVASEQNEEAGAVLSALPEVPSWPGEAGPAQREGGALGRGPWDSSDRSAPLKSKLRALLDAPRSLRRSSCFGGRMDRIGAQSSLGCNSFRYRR
Chain of Alpha-2C adrenergic receptor (Homo sapiens) (P18825 whole entry): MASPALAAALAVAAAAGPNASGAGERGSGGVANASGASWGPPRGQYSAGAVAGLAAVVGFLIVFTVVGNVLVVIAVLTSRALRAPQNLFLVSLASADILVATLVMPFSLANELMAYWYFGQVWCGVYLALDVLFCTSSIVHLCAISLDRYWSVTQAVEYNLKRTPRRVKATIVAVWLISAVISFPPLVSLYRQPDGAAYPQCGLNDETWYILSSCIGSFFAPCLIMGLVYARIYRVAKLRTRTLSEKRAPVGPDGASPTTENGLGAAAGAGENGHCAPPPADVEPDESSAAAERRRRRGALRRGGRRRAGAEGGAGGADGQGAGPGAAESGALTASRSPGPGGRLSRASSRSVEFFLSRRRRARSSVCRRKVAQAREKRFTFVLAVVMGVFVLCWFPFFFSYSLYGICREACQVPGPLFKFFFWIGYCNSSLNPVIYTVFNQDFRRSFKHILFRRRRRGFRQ
Chain of Adenosine receptor A3 (Homo sapiens) (P0DMS8 whole entry): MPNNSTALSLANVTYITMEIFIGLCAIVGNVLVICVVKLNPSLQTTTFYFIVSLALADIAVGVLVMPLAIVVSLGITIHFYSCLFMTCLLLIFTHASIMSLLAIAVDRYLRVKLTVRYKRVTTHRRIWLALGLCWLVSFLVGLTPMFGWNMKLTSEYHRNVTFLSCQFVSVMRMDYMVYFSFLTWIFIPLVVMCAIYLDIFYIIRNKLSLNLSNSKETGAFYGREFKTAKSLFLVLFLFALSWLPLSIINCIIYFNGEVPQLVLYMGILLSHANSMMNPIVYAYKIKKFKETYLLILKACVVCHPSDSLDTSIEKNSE
Chain of Nitric oxide synthase, inducible (Mus musculus) (P29477 whole entry): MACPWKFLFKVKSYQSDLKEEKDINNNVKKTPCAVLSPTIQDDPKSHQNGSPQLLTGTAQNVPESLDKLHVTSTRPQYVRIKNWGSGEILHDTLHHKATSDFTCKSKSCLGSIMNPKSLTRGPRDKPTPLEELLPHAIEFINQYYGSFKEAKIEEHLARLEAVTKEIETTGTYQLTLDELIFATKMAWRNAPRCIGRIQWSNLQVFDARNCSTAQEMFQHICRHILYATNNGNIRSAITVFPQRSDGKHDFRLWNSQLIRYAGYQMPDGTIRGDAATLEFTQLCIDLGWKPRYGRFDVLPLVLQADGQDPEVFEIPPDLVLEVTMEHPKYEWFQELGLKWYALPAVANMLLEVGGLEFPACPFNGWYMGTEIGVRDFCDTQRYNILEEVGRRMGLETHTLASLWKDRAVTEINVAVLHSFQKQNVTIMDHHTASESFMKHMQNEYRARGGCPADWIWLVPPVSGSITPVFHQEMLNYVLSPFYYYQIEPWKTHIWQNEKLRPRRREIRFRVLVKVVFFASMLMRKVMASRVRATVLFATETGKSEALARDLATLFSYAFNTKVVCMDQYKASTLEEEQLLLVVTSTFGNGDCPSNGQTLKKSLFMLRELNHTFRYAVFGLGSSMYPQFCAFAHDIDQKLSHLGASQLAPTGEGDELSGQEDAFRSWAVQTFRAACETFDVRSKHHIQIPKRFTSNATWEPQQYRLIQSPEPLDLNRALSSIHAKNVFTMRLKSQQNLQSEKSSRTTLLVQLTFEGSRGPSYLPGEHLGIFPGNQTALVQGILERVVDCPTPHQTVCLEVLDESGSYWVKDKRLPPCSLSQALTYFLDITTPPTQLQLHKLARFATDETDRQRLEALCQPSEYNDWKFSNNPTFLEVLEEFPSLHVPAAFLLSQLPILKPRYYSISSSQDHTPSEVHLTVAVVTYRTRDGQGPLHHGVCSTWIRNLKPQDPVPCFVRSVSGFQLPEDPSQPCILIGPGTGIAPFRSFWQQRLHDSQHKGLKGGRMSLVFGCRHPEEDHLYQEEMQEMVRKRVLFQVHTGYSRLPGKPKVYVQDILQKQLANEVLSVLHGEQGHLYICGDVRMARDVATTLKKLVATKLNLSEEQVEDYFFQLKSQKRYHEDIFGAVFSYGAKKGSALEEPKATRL
Chain of Androgen receptor (Rattus norvegicus) (P15207 whole entry S389L): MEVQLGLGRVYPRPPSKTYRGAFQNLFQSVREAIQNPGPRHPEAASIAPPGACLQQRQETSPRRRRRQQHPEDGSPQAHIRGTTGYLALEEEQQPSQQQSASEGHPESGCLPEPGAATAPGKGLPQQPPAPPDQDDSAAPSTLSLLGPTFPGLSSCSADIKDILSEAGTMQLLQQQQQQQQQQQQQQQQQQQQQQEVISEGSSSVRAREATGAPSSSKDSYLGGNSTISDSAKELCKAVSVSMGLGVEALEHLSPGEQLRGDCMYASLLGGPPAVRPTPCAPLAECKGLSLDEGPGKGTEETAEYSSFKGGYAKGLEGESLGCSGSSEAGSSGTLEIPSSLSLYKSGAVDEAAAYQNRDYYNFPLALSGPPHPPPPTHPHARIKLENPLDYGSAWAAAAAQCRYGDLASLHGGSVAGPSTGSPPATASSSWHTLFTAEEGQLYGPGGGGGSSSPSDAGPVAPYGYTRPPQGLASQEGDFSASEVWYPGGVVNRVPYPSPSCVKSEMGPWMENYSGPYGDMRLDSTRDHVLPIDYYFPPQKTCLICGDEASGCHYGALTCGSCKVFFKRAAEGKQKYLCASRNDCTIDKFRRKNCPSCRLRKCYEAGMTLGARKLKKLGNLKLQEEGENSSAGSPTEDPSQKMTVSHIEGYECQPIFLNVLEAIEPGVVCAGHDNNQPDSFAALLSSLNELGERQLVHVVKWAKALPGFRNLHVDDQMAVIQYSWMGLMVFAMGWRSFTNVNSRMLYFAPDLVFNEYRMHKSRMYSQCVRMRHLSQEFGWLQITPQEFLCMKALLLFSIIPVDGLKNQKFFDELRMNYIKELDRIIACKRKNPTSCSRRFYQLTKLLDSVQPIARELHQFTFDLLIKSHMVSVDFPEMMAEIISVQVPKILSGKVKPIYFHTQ
Chain of Caspase-3 (Homo sapiens) (P42574 29-175 limits assumed): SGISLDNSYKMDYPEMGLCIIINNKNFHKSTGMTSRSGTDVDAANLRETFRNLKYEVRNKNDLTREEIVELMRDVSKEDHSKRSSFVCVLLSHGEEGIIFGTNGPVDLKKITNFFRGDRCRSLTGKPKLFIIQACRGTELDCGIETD
Chain of Caspase-3 (Homo sapiens) (P42574 176-277 limits assumed): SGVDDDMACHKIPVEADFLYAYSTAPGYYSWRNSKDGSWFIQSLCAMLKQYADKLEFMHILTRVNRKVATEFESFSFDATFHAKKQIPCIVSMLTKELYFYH
Chain of D(1A) dopamine receptor (Homo sapiens) (P21728 whole entry): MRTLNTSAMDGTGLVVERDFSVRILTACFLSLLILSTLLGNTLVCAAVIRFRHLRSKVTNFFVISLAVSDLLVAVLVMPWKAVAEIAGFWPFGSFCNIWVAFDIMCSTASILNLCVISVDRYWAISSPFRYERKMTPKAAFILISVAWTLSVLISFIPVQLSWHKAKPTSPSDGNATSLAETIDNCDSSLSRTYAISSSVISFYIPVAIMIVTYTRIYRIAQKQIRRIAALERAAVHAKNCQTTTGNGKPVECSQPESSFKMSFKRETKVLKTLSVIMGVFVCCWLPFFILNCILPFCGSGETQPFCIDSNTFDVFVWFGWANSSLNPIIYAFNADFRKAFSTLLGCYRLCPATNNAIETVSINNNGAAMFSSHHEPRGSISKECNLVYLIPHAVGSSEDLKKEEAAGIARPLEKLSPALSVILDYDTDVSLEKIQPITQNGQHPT

inhibition [1]: 4%
inhibition [2]: 2%
inhibition [3]: 2%
inhibition [4]: 20%
inhibition (Rattus norvegicus [5]): -5%
inhibition (Rattus norvegicus [6]): 36%
inhibition [7]: 14%
inhibition [8]: 0%
inhibition (Cavia porcellus): 32%
inhibition [9]: 52%
inhibition [10]: 33%
inhibition (Oryctolagus cuniculus): 52%
inhibition [11]: 20%
inhibition (Gallus gallus): 22%
inhibition [12]: 10%
inhibition (Caspase-3 (Homo sapiens)): -1%
inhibition [13]: 0%
inhibition [14]: -8%
inhibition [15]: 1%
inhibition [16]: -2%
inhibition [18]: 21%
inhibition [19]: -8%
inhibition [20]: 2%
inhibition (D(3) dopamine receptor): 5%
inhibition [21]: 5%
inhibition [22]: 0%
inhibition (Rattus norvegicus [23]): 3%
inhibition [24]: 31%
inhibition [25]: -3%
inhibition (Cricetinae): 0%
inhibition [26]: 9%
inhibition [27]: 9%
inhibition [28]: 5%
Ratio Ki (Homo sapiens): 1350
inhibition [29]: 7%
inhibition [30]: -7%
Structure (SMILES): COc1ccc(CNC(=O)c2cc(-c3cc(Cl)cc(Cl)c3)cnc2-c2cccnc2)cc1OC
Activity (Rattus norvegicus [17]): Active
